# Assay results taken from ChEMBL document CHEMBL1138050, “Furan-2-ylmethylene thiazolidinediones as novel, potent, and selective inhibitors of phosphoinositide 3-kinase gamma” (J Med Chem, 2006).
# The source made the active and inactive calls. The rule behind the calls is not given here.
# Columns and labels:
# [1] = biological target: Ribosomal protein S6 kinase alpha-1 (Homo sapiens) (UniProt Q15418); assay: Residual activity at human Rsk1 at 10 uM in presence of 10 uM ATP relative to control
# Outline: (§1)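 Single-concentration counter-screen across a panel of 80 Ser/Thr and Tyr protein kinases. Compound was tested at 10 µM with ATP at 10 µM. Activity remaining in each kinase is expressed relative to control.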
# [2] = biological target: Fibroblast growth factor receptor 3 (Homo sapiens) (UniProt P22607); assay: Residual activity at human FGFR3 at 10 uM in presence of 10 uM ATP relative to control
# Outline: (§2)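 Panel of Ser/Thr and Tyr protein kinases, each tested with 10 µM compound in the presence of 10 µM ATP; activity expressed relative to control.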
# [3] = biological target: CDK3/cyclin E (Homo sapiens) (UniProt P24864+O96020+Q00526); assay: Residual activity at human CDK3/CyclinE at 10 uM in presence of 10 uM ATP relative to control; type: protein-complex assay; outline: as §2
# [4] = biological target: Protein kinase C epsilon type (Homo sapiens) (UniProt Q02156); assay: Residual activity at human PKCepsilon at 10 uM in presence of 10 uM ATP relative to control; outline: as §1
# [5] = biological target: BDNF/NT-3 growth factors receptor (Homo sapiens) (UniProt Q16620); assay: Residual activity at human TrkB at 10 uM in presence of 10 uM ATP relative to control; outline: as §1
# [6] = biological target: Ca2+/calmodulin-dependent protein kinase II (CaM kinase II) (Rattus norvegicus) (UniProt P11275+P08413+P15791+P11730); assay: Residual activity at rat CaMK2 at 10 uM in presence of 10 uM ATP relative to control; type: protein assay
# [7] = biological target: RAC-gamma serine/threonine-protein kinase (Homo sapiens) (UniProt Q9Y243); assay: Residual activity at human PKBgamma at 10 uM in presence of 10 uM ATP relative to control; outline: as §1
# [8] = biological target: Tyrosine-protein kinase Fes/Fps (Homo sapiens) (UniProt P07332); assay: Residual activity at human Fes at 10 uM in presence of 10 uM ATP relative to control; outline: as §2
# [9] = biological target: Serine/threonine-protein kinase Sgk1 (Homo sapiens) (UniProt O00141); assay: Residual activity at human SGK at 10 uM in presence of 10 uM ATP relative to control; outline: as §1
# [10] = biological target: Mitogen-activated protein kinase 12 (Homo sapiens) (UniProt P53778); assay: Residual activity at human SAPK3 at 10 uM in presence of 10 uM ATP relative to control; outline: as §1
# Sequence of Mitogen-activated protein kinase 12 (Homo sapiens) (P53778 whole entry): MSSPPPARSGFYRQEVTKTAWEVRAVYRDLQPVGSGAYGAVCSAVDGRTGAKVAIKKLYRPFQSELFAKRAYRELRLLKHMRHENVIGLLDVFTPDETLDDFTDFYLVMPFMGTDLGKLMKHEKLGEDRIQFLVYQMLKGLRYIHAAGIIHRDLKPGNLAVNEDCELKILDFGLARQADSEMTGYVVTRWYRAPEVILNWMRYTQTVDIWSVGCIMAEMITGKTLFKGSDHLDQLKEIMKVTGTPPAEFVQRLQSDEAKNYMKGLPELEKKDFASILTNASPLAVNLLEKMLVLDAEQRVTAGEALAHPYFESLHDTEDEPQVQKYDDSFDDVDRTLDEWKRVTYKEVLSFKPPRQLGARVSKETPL
# [11] = biological target: Protein kinase C theta type (Homo sapiens) (UniProt Q04759); assay: Residual activity at human PKCtheta at 10 uM in presence of 10 uM ATP relative to control; outline: as §1
# [12] = biological target: Tyrosine-protein kinase CSK (Homo sapiens) (UniProt P41240); assay: Residual activity at human CSK at 10 uM in presence of 10 uM ATP relative to control; outline: as §2
# [13] = biological target: Insulin receptor (Homo sapiens) (UniProt P06213); assay: Residual activity at human IR at 10 uM in presence of 10 uM ATP relative to control; outline: as §2
# Sequence of Insulin receptor (Homo sapiens) (P06213 28-758 limits assumed): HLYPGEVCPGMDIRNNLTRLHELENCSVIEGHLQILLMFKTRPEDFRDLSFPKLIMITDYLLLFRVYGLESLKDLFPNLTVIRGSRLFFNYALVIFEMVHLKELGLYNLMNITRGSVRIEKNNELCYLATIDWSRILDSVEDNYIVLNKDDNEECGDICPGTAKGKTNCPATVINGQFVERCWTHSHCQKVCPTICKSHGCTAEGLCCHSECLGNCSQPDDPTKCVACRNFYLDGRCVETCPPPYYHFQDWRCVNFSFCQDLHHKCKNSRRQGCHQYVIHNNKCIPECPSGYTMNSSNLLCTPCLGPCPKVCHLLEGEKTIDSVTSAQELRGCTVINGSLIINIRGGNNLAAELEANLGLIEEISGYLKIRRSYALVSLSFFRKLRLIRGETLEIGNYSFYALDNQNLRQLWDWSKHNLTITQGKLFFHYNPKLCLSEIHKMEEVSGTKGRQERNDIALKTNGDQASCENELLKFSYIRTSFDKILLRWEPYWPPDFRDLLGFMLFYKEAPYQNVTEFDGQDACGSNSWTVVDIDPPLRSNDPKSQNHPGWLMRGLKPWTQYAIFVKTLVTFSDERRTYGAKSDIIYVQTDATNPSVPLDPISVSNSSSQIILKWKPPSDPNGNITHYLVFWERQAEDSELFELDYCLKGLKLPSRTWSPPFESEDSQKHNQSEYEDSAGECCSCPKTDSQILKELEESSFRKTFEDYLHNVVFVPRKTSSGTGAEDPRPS
# Sequence of Insulin receptor (Homo sapiens) (P06213 763-1382 limits assumed): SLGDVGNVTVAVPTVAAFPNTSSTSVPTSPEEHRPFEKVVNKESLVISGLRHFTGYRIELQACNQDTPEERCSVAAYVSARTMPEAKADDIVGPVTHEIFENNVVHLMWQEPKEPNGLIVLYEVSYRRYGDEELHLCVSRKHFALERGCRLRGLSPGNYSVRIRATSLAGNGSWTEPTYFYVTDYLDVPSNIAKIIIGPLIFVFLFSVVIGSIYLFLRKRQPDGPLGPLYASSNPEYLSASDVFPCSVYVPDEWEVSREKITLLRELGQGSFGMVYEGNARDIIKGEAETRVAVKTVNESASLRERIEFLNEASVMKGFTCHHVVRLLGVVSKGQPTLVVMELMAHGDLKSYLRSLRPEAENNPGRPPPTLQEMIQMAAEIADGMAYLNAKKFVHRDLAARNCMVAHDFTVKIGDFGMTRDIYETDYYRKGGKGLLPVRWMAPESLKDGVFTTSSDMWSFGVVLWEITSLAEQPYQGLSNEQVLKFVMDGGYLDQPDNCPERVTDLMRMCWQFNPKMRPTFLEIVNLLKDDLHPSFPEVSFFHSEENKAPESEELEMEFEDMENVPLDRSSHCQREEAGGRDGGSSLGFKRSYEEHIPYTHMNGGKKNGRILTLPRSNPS
# Mast cell = assay: Inhibition of SCF-induced PKB/Akt phosphorylation in mouse mast cells at 10 uM; type: functional, cell-based
# Outline: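 Bone marrow mast cells from 4- to 8-week-old wild-type mice, derived ≥4 weeks in 20 ng/mL SCF plus 20 ng/mL IL-3 and confirmed c-kit+ by FACS. Cells at 2.5 × 10^6/mL starved 24 h without SCF/IL-3, preincubated 20 min with compound or 1% DMSO, stimulated 15 min at 37 °C with 20 ng/mL SCF. Fixed in 1.5% paraformaldehyde, permeabilized with 0.2% Triton X-100, phospho-Ser-473 Akt read by FACS.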
# [14] = biological target: Mitogen-activated protein kinase 14 (Homo sapiens) (UniProt Q16539); assay: Residual activity at human SAPK2a at 10 uM in presence of 10 uM ATP relative to control; outline: as §1
# Sequence of Mitogen-activated protein kinase 14 (Homo sapiens) (Q16539 whole entry): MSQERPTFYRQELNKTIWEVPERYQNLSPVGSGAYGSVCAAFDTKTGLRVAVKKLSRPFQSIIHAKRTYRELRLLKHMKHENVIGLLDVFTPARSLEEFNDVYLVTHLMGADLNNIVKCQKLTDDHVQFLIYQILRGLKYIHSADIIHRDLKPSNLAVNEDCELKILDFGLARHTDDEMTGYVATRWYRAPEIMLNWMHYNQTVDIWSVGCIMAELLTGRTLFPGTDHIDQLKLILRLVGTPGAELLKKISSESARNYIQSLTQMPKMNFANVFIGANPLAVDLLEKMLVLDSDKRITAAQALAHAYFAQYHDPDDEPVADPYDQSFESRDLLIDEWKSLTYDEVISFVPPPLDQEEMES
# [15] = biological target: Protein kinase C iota type (Homo sapiens) (UniProt P41743); assay: Residual activity at human PKCiota at 10 uM in presence of 10 uM ATP relative to control; outline: as §1
# [16] = biological target: Dual specificity mitogen-activated protein kinase kinase 7 (Homo sapiens, UniProt O14733); assay: Inhibition of human MKK7beta
# [17] = biological target: Inhibitor of nuclear factor kappa-B kinase subunit beta (Homo sapiens) (UniProt O14920); assay: Residual activity at human IKK-beta at 10 uM in presence of 10 uM ATP relative to control; outline: as §2
# Sequence of Inhibitor of nuclear factor kappa-B kinase subunit beta (Homo sapiens) (O14920 whole entry): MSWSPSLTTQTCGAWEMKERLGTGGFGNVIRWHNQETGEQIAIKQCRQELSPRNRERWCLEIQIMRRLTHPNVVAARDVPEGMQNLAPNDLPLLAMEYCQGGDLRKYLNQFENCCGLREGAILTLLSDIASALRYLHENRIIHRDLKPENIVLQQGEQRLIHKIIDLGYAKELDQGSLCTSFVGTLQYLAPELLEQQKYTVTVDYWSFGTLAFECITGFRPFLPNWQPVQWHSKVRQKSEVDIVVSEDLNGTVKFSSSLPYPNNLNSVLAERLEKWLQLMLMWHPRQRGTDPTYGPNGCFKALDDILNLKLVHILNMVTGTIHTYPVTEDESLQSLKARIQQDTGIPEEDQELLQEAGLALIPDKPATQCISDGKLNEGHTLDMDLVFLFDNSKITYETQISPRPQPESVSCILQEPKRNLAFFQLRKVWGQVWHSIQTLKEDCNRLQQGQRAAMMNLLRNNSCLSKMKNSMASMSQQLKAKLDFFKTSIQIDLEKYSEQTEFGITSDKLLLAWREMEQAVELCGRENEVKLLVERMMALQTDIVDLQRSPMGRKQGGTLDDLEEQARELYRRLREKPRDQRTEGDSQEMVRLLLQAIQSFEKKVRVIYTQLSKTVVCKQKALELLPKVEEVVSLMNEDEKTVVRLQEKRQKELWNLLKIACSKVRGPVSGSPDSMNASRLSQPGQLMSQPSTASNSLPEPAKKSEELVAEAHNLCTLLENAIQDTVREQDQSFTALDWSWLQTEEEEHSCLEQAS
# Rattus norvegicus = assay: Half life in rat at 10 mg/kg, iv; type: ADME, organism-based; parameters: dose 10 mg/kg, route intravenous; settings: in vivo
# Outline: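 Rats given a single 10 mg/kg dose, intravenously or orally. The compound was given as its potassium salt, prepared with KOH in THF/water, for the in vivo work.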
# [18] = biological target: Dual specificity mitogen-activated protein kinase kinase 1 (Homo sapiens) (UniProt Q02750); assay: Residual activity at human MEK1 at 10 uM in presence of 10 uM ATP relative to control; outline: as §1
# [19] = biological target: Cyclin-dependent kinase 1/cyclin B1 (Homo sapiens) (UniProt P06493+P14635); assay: Residual activity at human CDK1/CyclinB at 10 uM in presence of 10 uM ATP relative to control; type: protein-complex assay; outline: as §2
# Sequence of Cyclin-dependent kinase 1/cyclin B1 (Homo sapiens) (P06493 whole entry, looked up): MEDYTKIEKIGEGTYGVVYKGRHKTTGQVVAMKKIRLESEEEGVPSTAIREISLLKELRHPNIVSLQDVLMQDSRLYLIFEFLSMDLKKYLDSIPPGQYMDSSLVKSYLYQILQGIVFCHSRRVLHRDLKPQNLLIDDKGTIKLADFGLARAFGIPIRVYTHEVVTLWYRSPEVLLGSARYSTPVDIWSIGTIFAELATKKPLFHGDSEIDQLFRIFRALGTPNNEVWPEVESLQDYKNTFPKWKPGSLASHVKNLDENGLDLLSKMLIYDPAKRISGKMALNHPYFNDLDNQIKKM
# Sequence of Cyclin-dependent kinase 1/cyclin B1 (Homo sapiens) (P14635 whole entry, looked up): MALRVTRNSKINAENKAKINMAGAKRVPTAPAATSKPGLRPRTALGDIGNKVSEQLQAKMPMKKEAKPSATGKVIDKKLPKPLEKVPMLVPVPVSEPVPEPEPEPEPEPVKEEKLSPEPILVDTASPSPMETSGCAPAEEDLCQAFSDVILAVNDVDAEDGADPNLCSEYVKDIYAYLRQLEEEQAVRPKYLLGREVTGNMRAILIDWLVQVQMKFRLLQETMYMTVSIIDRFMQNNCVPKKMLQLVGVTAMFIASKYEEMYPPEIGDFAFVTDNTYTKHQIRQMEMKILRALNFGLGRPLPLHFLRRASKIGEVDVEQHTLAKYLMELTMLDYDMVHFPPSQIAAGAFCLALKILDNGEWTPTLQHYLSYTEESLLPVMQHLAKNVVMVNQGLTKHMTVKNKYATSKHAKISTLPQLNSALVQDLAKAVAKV
# [20] = biological target: Serine/threonine-protein kinase Chk1 (Homo sapiens) (UniProt O14757); assay: Residual activity at human Chk1 at 10 uM in presence of 10 uM ATP relative to control; outline: as §2
# [21] = biological target: Cyclin-dependent kinase 2/cyclin E (Homo sapiens) (UniProt P24864+P24941+O96020); assay: Residual activity at human CDK2/CyclinE at 10 uM in presence of 10 uM ATP relative to control; type: protein-complex assay; outline: as §2
# [22] = biological target: Platelet-derived growth factor receptor alpha (Homo sapiens) (UniProt P16234); assay: Residual activity at human PDGFRalpha at 10 uM in presence of 10 uM ATP relative to control; outline: as §1
# Sequence of Platelet-derived growth factor receptor alpha (Homo sapiens) (P16234 whole entry, canonical isoform): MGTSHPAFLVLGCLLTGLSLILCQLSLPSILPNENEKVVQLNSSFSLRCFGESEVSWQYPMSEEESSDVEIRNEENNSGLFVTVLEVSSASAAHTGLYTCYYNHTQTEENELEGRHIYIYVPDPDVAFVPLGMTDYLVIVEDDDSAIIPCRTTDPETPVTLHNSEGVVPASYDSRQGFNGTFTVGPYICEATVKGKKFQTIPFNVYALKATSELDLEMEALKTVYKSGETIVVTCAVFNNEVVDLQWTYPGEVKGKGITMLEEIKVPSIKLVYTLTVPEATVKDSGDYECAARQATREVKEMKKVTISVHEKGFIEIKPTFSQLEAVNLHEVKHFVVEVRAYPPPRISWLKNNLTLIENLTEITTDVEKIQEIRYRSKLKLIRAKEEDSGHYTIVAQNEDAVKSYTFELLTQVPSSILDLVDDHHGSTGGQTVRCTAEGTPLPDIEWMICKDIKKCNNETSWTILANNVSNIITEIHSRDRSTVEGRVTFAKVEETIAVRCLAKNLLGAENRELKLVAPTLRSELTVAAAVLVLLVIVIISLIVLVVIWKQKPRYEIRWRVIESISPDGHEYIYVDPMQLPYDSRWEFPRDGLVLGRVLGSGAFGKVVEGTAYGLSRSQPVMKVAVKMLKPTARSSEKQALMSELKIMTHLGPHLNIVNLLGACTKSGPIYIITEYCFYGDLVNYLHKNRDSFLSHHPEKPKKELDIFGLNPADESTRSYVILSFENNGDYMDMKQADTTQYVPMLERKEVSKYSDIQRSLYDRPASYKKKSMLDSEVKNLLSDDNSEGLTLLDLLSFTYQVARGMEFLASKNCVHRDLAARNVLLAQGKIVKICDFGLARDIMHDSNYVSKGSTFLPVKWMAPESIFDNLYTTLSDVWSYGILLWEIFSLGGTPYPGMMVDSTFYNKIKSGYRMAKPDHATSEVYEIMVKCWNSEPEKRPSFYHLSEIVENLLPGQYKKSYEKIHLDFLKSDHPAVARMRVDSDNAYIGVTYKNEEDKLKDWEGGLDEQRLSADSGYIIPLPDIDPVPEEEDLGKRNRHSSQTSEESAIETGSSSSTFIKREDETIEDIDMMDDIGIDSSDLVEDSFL
# [23] = biological target: Phosphatidylinositol 4,5-bisphosphate 3-kinase catalytic subunit alpha isoform (Homo sapiens, UniProt P42336); assay: Inhibition of human PI3Kalpha
# Monocyte = assay: Inhibition of MCP1-induced chemotaxis of mouse primary monocytes; type: functional, cell-based
# Outline: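 Cells were starved and pretreated with inhibitor or DMSO, then chemotaxis was induced with MCP-1 (10^-9 M). Primary mouse monocytes: 10^7 5-day bone-marrow-derived monocytes in medium with 0.5% BSA and compound, placed in the upper chamber of a 5 µm transwell. MCP-1 plus compound in the lower chamber. After 3 h at 37 °C, 5% CO2, cells in the lower chamber were counted. IC50.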
# THP-1 = assay: Inhibition of MCP1-induced PKB/Akt phosphorylation in THP1 cells; type: functional, cell-based; settings: Homo sapiens
# Outline: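 THP-1 monocytes starved 3 h in serum-free medium and pretreated with inhibitor or DMSO (15 min in methods; 20 min in figure legend). Stimulated with 100 nM MCP-1/CCL2 for 30 s, or with 50 ng/mL CSF-1 for 5 min. Phospho-Ser-473 and total Akt detected by Western blot and quantified.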
structure (smiles),measurement,setting,value
O=C1NC(=O)/C(=C/c2ccc(-c3ccc(F)cc3O)o2)S1,Activity,[1],104%
same,Activity,[2],121%
same,Activity,[3],117%
same,Activity,[4],93%
same,Activity,[5],98%
same,Activity,[6],97%
same,Activity,[7],96%
same,Activity,[8],90%
same,Activity,[9],98%
same,Activity,[10],93%
same,Activity,[11],102%
same,Activity,[12],103%
same,Activity,[13],90%
same,Activity,Mast cell,inactive
same,Activity,[14],84%
same,Activity,[15],84%
same,IC50,[16],> 10000 nM
same,Activity,[17],89%
same,T1/2,Rattus norvegicus,39 min
same,Activity,[18],96%
same,Activity,[19],80%
same,Activity,[20],94%
same,Activity,[21],93%
same,Activity,[22],85%
same,IC50,[23],940 nM
same,IC50,Monocyte,52000 nM
same,IC50,THP-1,400 nM
